# CHO parental Ca: ATP-evoked calcium signal inhibitors, parental CHO, primary screen, counter-screen for OX1R antagonist project, cell-based, fluorescence, Fluo-8 calcium dye; AID 463079, 2010; parental CHO-K1, ATP-induced calcium, Fluo-8 fluorescence; inhibition, % at 5.6 µM; 330,000 compounds, 0.63% hits;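 active = inhibition above that plate's mean sample inhibition plus 3 SD, cut at about 26% in these data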;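 note: 0% = ATP-challenged DMSO wells and 100% = DMSO wells without ATP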
#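 Material – parental CHO cells · Reagent – ATP stimulus · Compound – single nominal dose of 5.6 µM per compound · Detection – Fluo-8 fluorescence · Read-out basis – percent inhibition of calcium signal · Controls – ATP-challenged DMSO wells low, unchallenged DMSO wells high · Repeats – no replicates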
# OX1R antag-1: antagonists of human orexin 1 receptor (OX1R); 330,000 compounds, 1.8% hits; Orexin/Hypocretin receptor type 1 (Homo sapiens), O43613; AID 485270, 2010; inhibition, % at 6.6 µM; OX1R-expressing cells, FRET antagonist read-out; in the data active = inhibition mostly above about 38%, no sharp cut-off; inactive = mostly below about 40%;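 note: 0% = agonist challenge alone and 100% = reference antagonist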
# Target sequence (O43613 whole entry, looked up): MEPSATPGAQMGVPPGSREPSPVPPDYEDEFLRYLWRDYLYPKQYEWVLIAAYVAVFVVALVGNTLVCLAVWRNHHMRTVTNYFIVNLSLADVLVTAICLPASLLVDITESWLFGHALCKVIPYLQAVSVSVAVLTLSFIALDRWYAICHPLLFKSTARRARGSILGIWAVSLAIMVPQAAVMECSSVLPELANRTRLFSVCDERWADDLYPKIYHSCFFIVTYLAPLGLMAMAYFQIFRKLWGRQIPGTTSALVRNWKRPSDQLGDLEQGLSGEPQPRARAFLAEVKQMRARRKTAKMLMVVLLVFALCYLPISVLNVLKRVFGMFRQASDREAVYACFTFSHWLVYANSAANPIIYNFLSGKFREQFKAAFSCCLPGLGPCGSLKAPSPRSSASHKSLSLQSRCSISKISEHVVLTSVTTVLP
# TAAR1 antagonist: human TAAR1 antagonists, primary screen, Fluo-8 calcium fluorescence, CHO RD-HGA16 cells. antagonist. inhibition, % at 3 µM. 360,000 compounds, 1.5% hits;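 active = inhibition above a per-plate cutoff, the mean inhibition of test compounds on that plate plus 3 SD, cut at about 49% in these data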;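 note: 0% = DMSO plus EC80 beta-PEA response and 100% = DMSO alone without agonist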
# Target sequence (Q96RJ0 whole entry, looked up): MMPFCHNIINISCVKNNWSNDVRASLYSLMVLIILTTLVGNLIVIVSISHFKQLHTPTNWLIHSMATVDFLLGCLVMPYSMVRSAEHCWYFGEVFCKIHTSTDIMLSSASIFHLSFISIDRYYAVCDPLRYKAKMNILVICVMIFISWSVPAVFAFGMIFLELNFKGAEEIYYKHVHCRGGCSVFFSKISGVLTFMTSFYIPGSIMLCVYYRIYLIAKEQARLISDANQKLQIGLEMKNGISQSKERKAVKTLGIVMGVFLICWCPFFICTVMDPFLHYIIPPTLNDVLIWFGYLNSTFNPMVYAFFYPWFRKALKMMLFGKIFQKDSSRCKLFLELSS
#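 Test system: RD-HGA16 CHO cells with stable hTAAR1 and Gα16 / Probe or stimulus: EC80 β-phenethylamine stimulus / Times: seeding 17-24 h prior, 75-min 37 °C, 30-min RT dye loading / Detection: Fluo-8 calcium-sensitive fluorescence / Read-out basis: % inhibition scaled between DMSO and EC80 PEA controls / Repeats: singlicate, one well per test compound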
# OX1R antag-2: OX1R (HCRTR1) antagonists, primary screen, fluorescence, CHO/OX1R cells, Fluo-8 calcium, orexin A; Orexin/Hypocretin receptor type 1 (Homo sapiens), O43613; Fluo-8 calcium fluorescence; inhibition, % at 5 µM; 330,000 compounds, 0.43% hits;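 active = inhibition above its plate's threshold, mean inhibition of all tested compounds on the plate plus 3 SD, cut at about 37% in these data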;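 note: 0% = orexin A challenge wells and 100% = SB-334867-A antagonist wells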
# TAAR1 agonist: human TAAR1 agonists, primary screen, Fluo-8 calcium fluorescence, CHO RD-HGA16 cells | Trace amine-associated receptor 1 (Homo sapiens), Q96RJ0 | vehicle wells 0%, saturating PEA agonist 100% | activation, % at 3 µM | 360,000 compounds, 0.99% hits;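 active = activation above the mean activation of all test compounds in the run plus 3 SD, cut at about 38% in these data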
#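 Signal – calcium-sensitive Fluo-8 signal, excitation 470-495, emission 515-575 nm · System – RD-HGA16 (CHO) cells co-expressing Gα16 and hTAAR1 · Incubation – 17-24 h seeding, 75 min 37 °C dye, 30 min RT · Compound dosing – 3 µM single concentration · Repeats – no replicates (n 1)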
# nonsel antag count: nonselective antagonists in TAAR1 counter-screen cells, counter-screen for hTAAR1 antagonist project, cell-based, fluorescence, calcium. inhibition, % at 3 µM. shares compounds with TAAR1 antagonist. 2,400 compounds, 77% hits. AID 651780, 2012. counterscreen cell line, antagonist mode; in the data active = inhibition above about 22%;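 note: CHO-Ga16 host cells stimulated with ATP at an EC80 level; 0% = agonist EC80 plus vehicle and 100% = vehicle without agonist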
# TAAR1 antag conf: human TAAR1 antagonists, retest of hits, confirmation, cell-based, fluorescence; shares compounds with TAAR1 antagonist; TAAR1-expressing cells, fluorescence antagonist read-out; inhibition, % at 3 µM; 2,400 compounds, 40% hits; AID 651785, 2012; in the data active = inhibition above about 49%;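 note: CHO-Ga16 host cells challenged with agonist PEA near its EC80; 0% = agonist at EC80 plus vehicle and 100% = vehicle with no agonist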
# Ga16 nonsel ag: calcium activation in Ga16-expressing cells, counter-screen for TAAR1 antagonist project, cell-based, fluorescence. shares compounds with TAAR1 antagonist. agonist counterscreen. activation, % at 3 µM. 2,400 compounds, 18% hits. AID 651953, 2012; in the data active = activation above about 12%;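 note: 0% = vehicle wells and 100% = saturating stimulus response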
# TAAR1 ag counter: TAAR1 activation by candidate antagonists – cell-based, fluorescence, counter-screen for TAAR1 antagonist project. shares compounds with TAAR1 antagonist. hTAAR1 cell line, agonist mode. activation, % at 3 µM. 2,400 compounds, 2% hits; in the data active = activation above about 37%;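 note: CHO cells stably expressing TAAR1 with calcium dye readout; 0% = DMSO vehicle and 100% = full agonist response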
# Active calls of the source: *; · = no result given. An excerpt weighted towards active compounds, which were near 3.9% of everything screened.
SMILES,CHO parental Ca,OX1R antag-1,TAAR1 antagonist,OX1R antag-2,TAAR1 agonist,nonsel antag count,TAAR1 antag conf,Ga16 nonsel ag,TAAR1 ag counter
COc1ccc(CCN2C(=O)CCC2(C)c2nnnn2-c2ccc3c(c2)OCCO3)cc1OC (stereo unspecified),·,·,-13.4,·,0.8,·,·,·,·
O=C(CN1CCOCC1)NNc1c2ccccc2nc2ccccc12,1.2,11.1,11.0,-24.4,-0.2,·,·,·,·
COc1ccc(CNC(=O)Nc2nc(C(N)c3ccccc3)cs2)cc1 (stereo unspecified),·,·,8.3,·,28.6,·,·,·,·
COc1ccc(-c2csc(N3CCN(c4cc5c(cc4Cl)nc(-c4ccncc4)n5CCOCCO)CC3)n2)cc1,-18.9,17.7,50.2*,-21.4,13.0,34.1*,33.3,7.7,0.5
Cc1ccc(NC(=O)CSc2nnc(-c3cccs3)n2Cc2ccco2)cc1,-27.9,27.9,4.0,-2.1,9.0,·,·,·,·
N#CC1=C(N)NC(SCc2ccccc2)=C(C#N)C12CCCC2,-11.3,27.3,46.2,1.4,15.5,·,·,·,·
CC1CN(CCc2ccccc2)c2nc3c(c(=O)n(C)c(=O)n3C)n2C1 (stereo unspecified),-32.2,2.2,-34.8,-9.2,24.8,·,·,·,·
CC(C)[C@H](NC(=O)NC1CCCc2ccccc21)C(=O)O (stereo partly specified),-5.7,7.9,3.8,-22.7,14.8,·,·,·,·
COC(=O)c1ccc(OCC(=O)Nc2ccccc2C(=O)NC2CC2)cc1,-7.2,8.6,62.5*,1.6,18.2,30.2*,48.3,9.8,8.2
COc1ccccc1N1CCN(C(=O)c2cccc(C(=O)N3CCN(c4ccccc4OC)CC3)c2)CC1,-23.2,43.8,54.5*,-14.7,17.2,27.3*,48.8*,8.7,9.6
COc1ccccc1NC(=O)Nc1nc(CC(=O)N2CCN(c3ccccc3F)CC2)cs1,-3.5,9.1,64.7*,-20.9,15.4,29.3*,48.4,10.0,10.8
COc1ccc(CN2CCN(C(=O)c3cc(-c4cccnc4)nc4ccc(Cl)cc34)CC2)c(OC)c1OC,-18.8,17.1,72.3*,-30.3,18.4,32.2*,54.3*,7.7,7.4
C[C@H](CO)N1C[C@H](C)[C@@H](CN(C)C(=O)Nc2cccc(F)c2)OCc2cn(nn2)CCCC1=O,·,·,-7.2,·,1.6,·,·,·,·
Cc1nn(-c2ccccc2)c(N2CCCC2)c1/C=N/NC(=O)c1cc2ccccc2cc1O,-14.7,7.5,50.9*,-24.7,11.4,44.0*,49.8*,11.9*,10.7
CCCCCCCCN1C(=O)[C@H](CC(=O)N2CCOCC2)C[C@@]2(C(=O)OCC)CCCC=C12,·,·,-11.3,·,-2.3,·,·,·,·
COc1ccc(CN2C(=O)c3ccccc3C2c2nnnn2-c2c(C)cccc2C)cc1OC (stereo unspecified),·,·,-15.7,·,1.8,·,·,·,·
O=C(Nc1nc(-c2ccccc2)cs1)c1ccccc1NS(=O)(=O)c1ccc(F)cc1,57.2*,94.2*,69.7*,63.5*,3.9,57.6*,67.7*,10.4,3.7
CCCn1c(NC(=O)c2ccc(Cl)c(S(=O)(=O)N3CCCC3)c2)nc2ccccc21,15.9,4.3,57.0*,-6.4,9.5,38.0*,33.6,11.4,0.1
CCOC(=O)C1=C(COC(=O)/C=C/c2ccc(O)c(OC)c2)NC(=O)NC1C (stereo unspecified),-13.9,4.5,61.9*,-0.7,25.9,28.4*,51.2*,12.9*,19.7
Cc1cc(/C=N\NC(=O)CC(=O)NC2CCCCC2)c(C)n1-c1ccc(Cl)c(Cl)c1,-16.2,0.1,56.1*,10.1,13.9,16.1,70.6*,10.1,31.0
CC(C(=O)Nc1nc(-c2ccc(F)cc2)cs1)N1C(=O)C2CC=CCC2C1=O (stereo unspecified),5.5,27.2,78.0*,3.7,19.4,40.3*,65.1*,12.4*,11.8
COc1ccc(CCn2c(C)cc(C(=O)CSc3nnnn3-c3ccccc3)c2C)cc1OC,-23.4,3.6,49.6*,-9.6,8.0,18.0,36.2,12.5*,6.4
COc1ccc(C(C(=O)NCC2CCCO2)N(Cc2ccco2)C(=O)c2snc(C(N)=O)c2N)cc1OC (stereo unspecified),0.4,19.7,24.2,-16.1,9.8,·,·,·,·
O=[N+]([O-])c1cc(Cl)ccc1N1CCCC1,-3.6,6.4,12.7,-1.9,6.3,·,·,·,·
CC(=O)Nc1cc2nc3ccccc3oc-2cc1=O,·,·,4.5,·,0.3,·,·,·,·
SMILES,CHO parental Ca,OX1R antag-1,TAAR1 antagonist,OX1R antag-2,TAAR1 agonist,nonsel antag count,TAAR1 antag conf,Ga16 nonsel ag,TAAR1 ag counter
CCN1C=C(C(=O)c2ccccc2)C(=O)CC1,·,·,-1.8,·,0.3,·,·,·,·
COc1ccc(-n2nc(C(=O)NCC(=O)Nc3cc(OC)c(OC)c(OC)c3)c3ccccc3c2=O)cc1,-11.1,29.7,57.8*,-24.8,17.6,28.0*,51.0*,7.4,7.8
N#CCc1ccc(NC(=O)c2ccc(S(=O)(=O)N3CCCC3)cc2)cc1,0.7,9.6,57.3*,2.6,22.7,29.8*,54.2*,15.3*,17.4
COc1cccc(-c2nc(NC3CCCC3)c3ccccc3n2)c1O,-6.2,30.1,61.4*,11.3,8.2,21.5*,52.6*,7.5,12.2
CCC(C)Sc1ccc(-c2nc3ccc(Cl)cn3c2NCc2ccccc2)cc1 (stereo unspecified),-20.8,16.7,22.0,0.7,3.5,·,·,·,·
COc1ccccc1NC(=O)c1ccc(NC(=O)COC(=O)c2ccc(O)cc2)cc1,-5.0,2.5,64.8*,-12.8,17.7,25.5*,41.1,9.6,9.9
COc1cccc(-c2nc(C(=O)NCC3CCCO3)cc3c2[nH]c2ccccc23)c1 (stereo unspecified),-6.4,18.1,76.8*,-27.4,1.1,25.9*,41.3,4.7,1.6
CC1=C(C(=O)N(C(C)C)C(C)C)CC(CC(=O)NCc2cccs2)C(=O)N1Cc1ccccc1 (stereo unspecified),·,·,-6.7,·,2.5,·,·,·,·
Cc1oc2c(c1C(=O)c1ccc(Cl)cc1)C(=O)C(=O)c1ccccc1-2,·,·,28.4,·,13.0,·,·,·,·
CC(C)C(NC(=O)c1ccccc1)C(=O)NCCc1ccccc1 (stereo unspecified),-0.6,11.8,4.9,-16.1,7.5,·,·,·,·
